Reference: ChEMBL document CHEMBL4052602, “Sesquiterpenoids with Various Carbocyclic Skeletons from the Flowers of Chrysanthemum indicum” (J Nat Prod, 2017)
Active and inactive are the calls of the source. The calls are words filed in the database; no cut-off is given here.

Assays:
[1] = test system: Vero; experiment: Cytotoxicity against African green monkey Vero cells assessed as decrease in cell viability at 70 uM after 2 days by MTT assay; format: cell-based; settings: chlorocebus sabaeus, 48 h
[2] = test system: Porcine epidemic diarrhea virus; experiment: Antiviral activity against Porcine epidemic diarrhea virus infected in African green monkey Vero cells assessed as inhibition of virus-induced cytopathic effect at 40 uM after 3 days; format: functional
How it was run: (§1)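 Vero cells were inoculated with PEDV for 2 h, then treated with compound and incubated 3 days, with CPE inhibition as read-out. Screening was at 40 or 50 μM for non-cytotoxic compounds and at 20 μM for cytotoxic ones; the dose-response covered 20–90 μM. Azauridin was the positive control; mean ± SD, n = 3, versus virus-injected control.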

[3] = test system: Vero; experiment: Cytotoxicity against African green monkey Vero cells assessed as decrease in cell viability at 20 to 80 uM after 2 days by MTT assay; format: cell-based; settings: chlorocebus sabaeus, 48 h
[4] = test system: Porcine epidemic diarrhea virus; experiment: Antiviral activity against Porcine epidemic diarrhea virus infected in African green monkey Vero cells assessed as inhibition of virus-induced cytopathic effect at 20 uM after 3 days; format: functional; how it was run: as §1
[5] = test system: Porcine epidemic diarrhea virus; experiment: Antiviral activity against Porcine epidemic diarrhea virus infected in African green monkey Vero cells assessed as inhibition of virus-induced cytopathic effect at 20 to 80 uM after 3 days; format: functional
[6] = test system: Vero; experiment: Cytotoxicity against African green monkey Vero cells assessed as decrease in cell viability at 80 uM after 2 days by MTT assay; format: cell-based; settings: chlorocebus sabaeus, 48 h
[7] = test system: Porcine epidemic diarrhea virus; experiment: Antiviral activity against Porcine epidemic diarrhea virus infected in African green monkey Vero cells assessed as decrease in spike protein synthesis at 20 to 80 uM after 24 hrs by DAPI staining-based fluorescence microscopy; format: functional
How it was run: (§2)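 Virus-injected Vero cells were incubated 24 h with compound at 80, 40 or 20 μM, or with azauridin (20 μM) as positive control. Cells were then fixed, permeabilized and stained with monoclonal antibody against spike (or nucleocapsid) protein for immunofluorescence, alongside noninjected cells.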

[8] = test system: Porcine epidemic diarrhea virus; experiment: Antiviral activity against Porcine epidemic diarrhea virus infected in African green monkey Vero cells assessed as decrease in spike protein expression levels after 24 hrs by Western blot analysis; format: functional
How it was run: (§3)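 PEDV-infected Vero cells were incubated with or without compound for 24 h; single-compound tests were at 40 or 45 μM, and a dose series at 80, 40, 20 and 10 μM. Cells were lysed and blotted with nucleocapsid and spike antibodies. Azauridin was the positive control; mean ± SD, n = 3, versus virus-injected control.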

[9] = test system: Porcine epidemic diarrhea virus; experiment: Antiviral activity against Porcine epidemic diarrhea virus infected in African green monkey Vero cells assessed as decrease in nucleocapsid synthesis after 24 hrs by DAPI staining-based fluorescence microscopy; format: functional
How it was run: (§4)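 PEDV-infected Vero cells co-incubated with compound at 20, 40 or 80 μM for 24 h, with azauridin 20 μM as positive control. Cells fixed, permeabilized and stained with monoclonal antibody to nucleocapsid or spike. Antigen-expressing cells were scored by immunofluorescence and compared with uninfected and virus-infected controls.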

[10] = test system: Porcine epidemic diarrhea virus; experiment: Antiviral activity against Porcine epidemic diarrhea virus infected in African green monkey Vero cells assessed as decrease in nucleocapsid synthesis at 20 to 80 uM after 24 hrs by DAPI staining-based fluorescence microscopy; format: functional; how it was run: as §4
[11] = test system: Porcine epidemic diarrhea virus; experiment: Antiviral activity against Porcine epidemic diarrhea virus infected in African green monkey Vero cells assessed as decrease in nucleocapsid expression levels at 40 uM after 24 hrs by Western blot analysis; format: functional
How it was run: (§5)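 Vero cells inoculated with PEDV, then incubated with or without compound (40 or 45 μM, or 10, 20, 40, 80 μM) for 24 h. Cells lysed and probed by Western blot with anti-nucleocapsid and anti-spike antibodies. Azauridin was the positive control. Values are relative to virus-infected control, mean ± SD (n = 3).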

[12] = test system: Porcine epidemic diarrhea virus; experiment: Antiviral activity against Porcine epidemic diarrhea virus infected in African green monkey Vero cells assessed as decrease in nucleocapsid expression levels after 24 hrs by Western blot analysis; format: functional; how it was run: as §5
[13] = test system: Porcine epidemic diarrhea virus; experiment: Antiviral activity against Porcine epidemic diarrhea virus infected in African green monkey Vero cells assessed as decrease in spike protein expression levels at 10 to 80 uM after 24 hrs by Western blot analysis; format: functional; how it was run: as §3
[14] = test system: Porcine epidemic diarrhea virus; experiment: Antiviral activity against Porcine epidemic diarrhea virus infected in African green monkey Vero cells assessed as inhibition of virus-induced cytopathic effect after 3 days; format: functional; how it was run: as §1
[15] = test system: Porcine epidemic diarrhea virus; experiment: Antiviral activity against Porcine epidemic diarrhea virus infected in African green monkey Vero cells assessed as decrease in spike expression levels at 40 uM after 24 hrs by Western blot analysis; format: functional; how it was run: as §3
[16] = test system: Porcine epidemic diarrhea virus; experiment: Antiviral activity against Porcine epidemic diarrhea virus infected in African green monkey Vero cells assessed as decrease in nucleocapsid expression levels at 10 to 80 uM after 24 hrs by Western blot analysis; format: functional; how it was run: as §5
[17] = test system: Porcine epidemic diarrhea virus; experiment: Antiviral activity against Porcine epidemic diarrhea virus infected in African green monkey Vero cells assessed as decrease in spike protein synthesis levels after 24 hrs by DAPI staining-based fluorescence microscopy; format: functional; how it was run: as §2
[18] = test system: Porcine epidemic diarrhea virus; experiment: Antiviral activity against Porcine epidemic diarrhea virus infected in African green monkey Vero cells assessed as decrease in spike protein expression levels at 45 uM after 24 hrs by Western blot analysis; format: functional; how it was run: as §3
[19] = test system: Porcine epidemic diarrhea virus; experiment: Antiviral activity against Porcine epidemic diarrhea virus infected in African green monkey Vero cells assessed as decrease in nucleocapsid expression levels at 45 uM after 24 hrs by Western blot analysis; format: functional; how it was run: as §5
[20] = test system: Vero; experiment: Cytotoxicity against African green monkey Vero cells assessed as decrease in cell viability at 90 uM after 2 days by MTT assay; format: cell-based; settings: chlorocebus sabaeus, 48 h
[21] = test system: Porcine epidemic diarrhea virus; experiment: Antiviral activity against Porcine epidemic diarrhea virus infected in African green monkey Vero cells assessed as inhibition of virus-induced cytopathic effect at 20 to 90 uM after 3 days; format: functional; how it was run: as §1
[22] = test system: Vero; experiment: Cytotoxicity against African green monkey Vero cells assessed as decrease in cell viability at 20 to 70 uM after 2 days by MTT assay; format: cell-based; settings: chlorocebus sabaeus, 48 h

## CC(C)(O)[C@@H]1CC[C@@]2(C)CCC[C@]3(CO3)[C@]2(O)[C@@H]1O
[1]
  Activity: Non-Toxic
[2]
  Activity: Active

## C=C1C(=O)O[C@@H]2[C@H]3C(C)=CC(=O)C3=C(C)C[C@H](O)[C@@H]12
[3]
  Activity: Toxic
[4]
  Activity: Active

## CC(C)(O)[C@@H]1CC[C@@]2(C)CCC[C@@]3(CO)O[C@@]23[C@@H]1O
[1]
  Activity: Non-Toxic
[2]
  Activity: Active

## C=C1CCC[C@@]2(C)CC[C@@H](C(C)(C)O)[C@@H](O)[C@@]12O
[5]
  Activity: Active
[6]
  Activity: Non-Toxic
[7]
  Activity: Active
[8]
  Activity: Dose-dependent effect
[9]
  Activity: Dose-dependent effect
[10]
  Activity: Active
[11]
  Activity: Active
[12]
  Activity: Dose-dependent effect
[13]
  Activity: Active
[14]
  Activity: Dose-dependent effect
[15]
  Activity: Active
[16]
  Activity: Active
[17]
  Activity: Dose-dependent effect

## CC(C)(O)[C@@H]1C=C2C(CO)=CCC[C@@]2(C)CC1
[3]
  Activity: Toxic

## C=C(C)[C@H]1CCC(=C)[C@@]2(O)C[C@H](O)C(=C)[C@@H](C1)O2
[3]
  Activity: Toxic

## C=C1/C=C/[C@H](C(C)C)CCC(=C)[C@H](O)CC1
[18]
  Activity: Active
[19]
  Activity: Active
[20]
  Activity: Non-Toxic
[21]
  Activity: Active
[14]
  Activity: Dose-dependent effect

## C[C@@H]1CCC(=O)[C@@H]2CC[C@@H](C(C)(C)O)C[C@@]12C
[2]
  Activity: Active
[6]
  Activity: Non-Toxic

## C=C1CC[C@@H](O)[C@]2(C)C[C@@H]3[C@@H](C(C)C)[C@@H]3[C@@H]12
[18]
  Activity: Active
[19]
  Activity: Active
[20]
  Activity: Non-Toxic
[21]
  Activity: Active
[14]
  Activity: Dose-dependent effect

## CC(=O)O[C@H]1CC(C)=C2C(=O)C=C(C)[C@@H]2[C@H]2OC(=O)[C@@H](C)[C@@H]21
[22]
  Activity: Toxic

## CC(=O)CC[C@@H]1[C@H]2CCC(=O)[C@@H](C(C)C)[C@@H]12
[20]
  Activity: Non-Toxic

## C=C1CC[C@@H]2[C@H]([C@H]3[C@H]1CC[C@]3(C)O)C2(C)C [SPATHULENOL]
[20]
  Activity: Non-Toxic

## C=C1CCC[C@]2(C)CC[C@@H](C(C)(C)O)[C@@H](O)[C@@]12O
[2]
  Activity: Active
[6]
  Activity: Non-Toxic

## CC(=O)O[C@@H]1C=C(C)[C@@]2(O)CC=C(C)[C@H]2[C@@H]2OC(=O)[C@H](C)[C@H]21
[22]
  Activity: Toxic

## C=C(C)[C@@H]1CC[C@@]2(C)[C@H](O)C[C@@H](O)C(=C)[C@@H]2C1
[2]
  Activity: Active
[6]
  Activity: Non-Toxic

## C=C(C)[C@@H]1CC[C@]2(C)C(=C(C)C(=O)C[C@H]2O)C1 [LIGUCYPERONOL]
[2]
  Activity: Active
[20]
  Activity: Non-Toxic

## C=C1CC[C@@H](O)[C@]2(C)CC[C@@H](C(C)C)[C@H](O)[C@@H]12
[2]
  Activity: Active
[6]
  Activity: Non-Toxic

## C=C(C)[C@@H]1CC/C(C)=C\C[C@@H](O)C(=C)[C@@H](O)C1
[2]
  Activity: Active
[6]
  Activity: Non-Toxic
